Values belong to the molecule of their own block, whether it stands above or below them.
Experiments:
[1] = test system: Heart; assay: Biodistribution in ddY mouse heart at 0.1 to 0.4 uCi, iv after 60 mins by gamma counting; type: ADME, organism-based; conditions: in vivo, 1 h
How it was run: (§1)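 [125I]ligand (0.1–0.4 µCi) in 100 µL PBS (pH 7.4) containing 30 µL DMSO, injected into the tail vein of ddY mice (5 weeks, 22–25 g). Mice sacrificed at 2, 10, 30 and 60 min. Organs removed, weighed and gamma-counted. Values are % injected dose per gram, except stomach as % dose per organ. Mean (SD) of 3–6 mice per time point.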

[2] = test system: Pancreas; assay: Biodistribution in ddY mouse pancreas at 0.1 to 0.4 uCi, iv after 60 mins by gamma counting; type: ADME, organism-based; conditions: in vivo, 1 h; how it was run: as §1
[3] = test system: Stomach; assay: Biodistribution in ddY mouse stomach assessed per organ at 0.1 to 0.4 uCi, iv after 60 mins by gamma counting; type: ADME, organism-based; conditions: in vivo, 1 h; how it was run: as §1
[4] = test system: Lung; assay: Biodistribution in ddY mouse lung at 0.1 to 0.4 uCi, iv after 60 mins by gamma counting; type: ADME, organism-based; conditions: in vivo, 1 h; how it was run: as §1
[5] = test system: Spleen; assay: Biodistribution in ddY mouse spleen at 0.1 to 0.4 uCi, iv after 60 mins by gamma counting; type: ADME, organism-based; conditions: in vivo, 1 h; how it was run: as §1
[6] = test system: Intestine; assay: Biodistribution in ddY mouse intestine at 0.1 to 0.4 uCi, iv after 60 mins by gamma counting; type: ADME, organism-based; conditions: in vivo, 1 h; how it was run: as §1
[7] = test system: Kidney; assay: Biodistribution in ddY mouse kidney at 0.1 to 0.4 uCi, iv after 60 mins by gamma counting; type: ADME, organism-based; conditions: in vivo, 1 h; how it was run: as §1
[8] = test system: Liver; assay: Biodistribution in ddY mouse liver at 0.1 to 0.4 uCi, iv after 60 mins by gamma counting; type: ADME, organism-based; conditions: in vivo, 1 h; how it was run: as §1
[9] = test system: Brain; assay: Biodistribution in ddY mouse brain at 0.1 to 0.4 uCi, iv after 60 mins by gamma counting; type: ADME, organism-based; conditions: in vivo, 1 h; how it was run: as §1
[10] = test system: Blood; assay: Biodistribution in ddY mouse blood at 0.1 to 0.4 uCi, iv after 60 mins by gamma counting; type: ADME, organism-based; conditions: in vivo, 1 h; how it was run: as §1
[11] = test system: Heart; assay: Biodistribution in ddY mouse heart at 0.1 to 0.4 uCi, iv after 30 mins by gamma counting; type: ADME, organism-based; conditions: in vivo, 0.5 h; how it was run: as §1
[12] = test system: Pancreas; assay: Biodistribution in ddY mouse pancreas at 0.1 to 0.4 uCi, iv after 30 mins by gamma counting; type: ADME, organism-based; conditions: in vivo, 0.5 h; how it was run: as §1
[13] = test system: Stomach; assay: Biodistribution in ddY mouse stomach assessed per organ at 0.1 to 0.4 uCi, iv after 30 mins by gamma counting; type: ADME, organism-based; conditions: in vivo, 0.5 h; how it was run: as §1
[14] = test system: Lung; assay: Biodistribution in ddY mouse lung at 0.1 to 0.4 uCi, iv after 30 mins by gamma counting; type: ADME, organism-based; conditions: in vivo, 0.5 h; how it was run: as §1
[15] = test system: Spleen; assay: Biodistribution in ddY mouse spleen at 0.1 to 0.4 uCi, iv after 30 mins by gamma counting; type: ADME, organism-based; conditions: in vivo, 0.5 h; how it was run: as §1
[16] = test system: Intestine; assay: Biodistribution in ddY mouse intestine at 0.1 to 0.4 uCi, iv after 30 mins by gamma counting; type: ADME, organism-based; conditions: in vivo, 0.5 h; how it was run: as §1
[17] = test system: Kidney; assay: Biodistribution in ddY mouse kidney at 0.1 to 0.4 uCi, iv after 30 mins by gamma counting; type: ADME, organism-based; conditions: in vivo, 0.5 h; how it was run: as §1
[18] = test system: Liver; assay: Biodistribution in ddY mouse liver at 0.1 to 0.4 uCi, iv after 30 mins by gamma counting; type: ADME, organism-based; conditions: in vivo, 0.5 h; how it was run: as §1
[19] = test system: Brain; assay: Biodistribution in ddY mouse brain at 0.1 to 0.4 uCi, iv after 30 mins by gamma counting; type: ADME, organism-based; conditions: in vivo, 0.5 h; how it was run: as §1
[20] = test system: Blood; assay: Biodistribution in ddY mouse blood at 0.1 to 0.4 uCi, iv after 30 mins by gamma counting; type: ADME, organism-based; conditions: in vivo, 0.5 h; how it was run: as §1
[21] = test system: Heart; assay: Biodistribution in ddY mouse heart at 0.1 to 0.4 uCi, iv after 10 mins by gamma counting; type: ADME, organism-based; conditions: in vivo; how it was run: as §1
[22] = test system: Pancreas; assay: Biodistribution in ddY mouse pancreas at 0.1 to 0.4 uCi, iv after 10 mins by gamma counting; type: ADME, organism-based; conditions: in vivo; how it was run: as §1
[23] = test system: Stomach; assay: Biodistribution in ddY mouse stomach assessed per organ at 0.1 to 0.4 uCi, iv after 10 mins by gamma counting; type: ADME, organism-based; conditions: in vivo; how it was run: as §1
[24] = test system: Lung; assay: Biodistribution in ddY mouse lung at 0.1 to 0.4 uCi, iv after 10 mins by gamma counting; type: ADME, organism-based; conditions: in vivo; how it was run: as §1
[25] = test system: Spleen; assay: Biodistribution in ddY mouse spleen at 0.1 to 0.4 uCi, iv after 10 mins by gamma counting; type: ADME, organism-based; conditions: in vivo; how it was run: as §1
[26] = test system: Intestine; assay: Biodistribution in ddY mouse intestine at 0.1 to 0.4 uCi, iv after 10 mins by gamma counting; type: ADME, organism-based; conditions: in vivo; how it was run: as §1
[27] = test system: Liver; assay: Biodistribution in ddY mouse liver at 0.1 to 0.4 uCi, iv after 10 mins by gamma counting; type: ADME, organism-based; conditions: in vivo; how it was run: as §1
[28] = test system: Kidney; assay: Biodistribution in ddY mouse kidney at 0.1 to 0.4 uCi, iv after 10 mins by gamma counting; type: ADME, organism-based; conditions: in vivo; how it was run: as §1
[29] = test system: Brain; assay: Biodistribution in ddY mouse brain at 0.1 to 0.4 uCi, iv after 10 mins by gamma counting; type: ADME, organism-based; conditions: in vivo; how it was run: as §1
[30] = test system: Blood; assay: Biodistribution in ddY mouse blood at 0.1 to 0.4 uCi, iv after 10 mins by gamma counting; type: ADME, organism-based; conditions: in vivo; how it was run: as §1
[31] = test system: Pancreas; assay: Biodistribution in ddY mouse pancreas at 0.1 to 0.4 uCi, iv after 2 mins by gamma counting; type: ADME, organism-based; conditions: in vivo; how it was run: as §1
[32] = test system: Heart; assay: Biodistribution in ddY mouse heart at 0.1 to 0.4 uCi, iv after 2 mins by gamma counting; type: ADME, organism-based; conditions: in vivo; how it was run: as §1
[33] = test system: Stomach; assay: Biodistribution in ddY mouse stomach assessed per organ at 0.1 to 0.4 uCi, iv after 2 mins by gamma counting; type: ADME, organism-based; conditions: in vivo; how it was run: as §1
[34] = test system: Lung; assay: Biodistribution in ddY mouse lung at 0.1 to 0.4 uCi, iv after 2 mins by gamma counting; type: ADME, organism-based; conditions: in vivo; how it was run: as §1
[35] = test system: Intestine; assay: Biodistribution in ddY mouse intestine at 0.1 to 0.4 uCi, iv after 2 mins by gamma counting; type: ADME, organism-based; conditions: in vivo; how it was run: as §1
[36] = test system: Spleen; assay: Biodistribution in ddY mouse spleen at 0.1 to 0.4 uCi, iv after 2 mins by gamma counting; type: ADME, organism-based; conditions: in vivo; how it was run: as §1
[37] = test system: Kidney; assay: Biodistribution in ddY mouse kidney at 0.1 to 0.4 uCi, iv after 2 mins by gamma counting; type: ADME, organism-based; conditions: in vivo; how it was run: as §1
[38] = test system: Liver; assay: Biodistribution in ddY mouse liver at 0.1 to 0.4 uCi, iv after 2 mins by gamma counting; type: ADME, organism-based; conditions: in vivo; how it was run: as §1
[39] = test system: Blood; assay: Biodistribution in ddY mouse blood at 0.1 to 0.4 uCi, iv after 2 mins by gamma counting; type: ADME, organism-based; conditions: in vivo; how it was run: as §1
[40] = test system: Brain; assay: Biodistribution in ddY mouse brain at 0.1 to 0.4 uCi, iv after 2 mins by gamma counting; type: ADME, organism-based; conditions: in vivo; how it was run: as §1
[41] = n-octanol-sodium phosphate buffer partition co-efficient, log D of the compound at pH 7.4 by shake flask method; type: physicochemical
How it was run: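 Shake-flask partition between n-octanol and sodium phosphate buffer, pH 7.4, shaken 10 min at room temperature, then centrifuged. Weighed 0.5 mL samples of each layer counted. log D from the ratio of cpm per gram of octanol to cpm per gram of buffer; n = 3.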

[42] = target: Amyloid-beta precursor protein (Homo sapiens, UniProt P05067); assay: Displacement of [125I]IMPY from amyloid beta (1 to 42) (unknown origin) after 3 hrs by gamma counting
How it was run: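 Filtered through GF/B filters and bound radioactivity gamma-counted. IC50 from displacement curves of three independent experiments; Ki calculated with the Cheng–Prusoff equation.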

Amyloid-beta precursor protein, sequence (P05067 whole entry): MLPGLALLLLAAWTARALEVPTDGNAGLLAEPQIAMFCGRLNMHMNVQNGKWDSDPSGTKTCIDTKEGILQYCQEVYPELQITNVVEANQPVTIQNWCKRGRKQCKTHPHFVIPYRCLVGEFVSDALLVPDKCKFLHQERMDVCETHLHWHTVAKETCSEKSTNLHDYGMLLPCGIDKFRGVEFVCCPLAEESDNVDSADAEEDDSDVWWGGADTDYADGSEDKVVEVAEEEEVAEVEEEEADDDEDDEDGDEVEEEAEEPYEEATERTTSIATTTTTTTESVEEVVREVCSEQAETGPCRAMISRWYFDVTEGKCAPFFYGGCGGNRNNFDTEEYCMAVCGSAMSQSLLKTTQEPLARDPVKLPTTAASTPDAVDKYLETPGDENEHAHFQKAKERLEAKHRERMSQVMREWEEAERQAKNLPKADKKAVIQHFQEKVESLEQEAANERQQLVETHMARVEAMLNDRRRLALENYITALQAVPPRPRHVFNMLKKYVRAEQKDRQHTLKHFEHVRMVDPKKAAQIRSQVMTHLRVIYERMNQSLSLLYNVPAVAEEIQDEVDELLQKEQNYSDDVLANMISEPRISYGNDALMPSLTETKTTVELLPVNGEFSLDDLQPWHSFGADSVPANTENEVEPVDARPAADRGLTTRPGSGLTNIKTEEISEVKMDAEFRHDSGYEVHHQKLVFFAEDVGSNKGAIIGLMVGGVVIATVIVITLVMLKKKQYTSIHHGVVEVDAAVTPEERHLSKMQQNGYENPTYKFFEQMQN

- Drug uptake [1]: 4.33 % ID/g
- Drug uptake [2]: 9.81 % ID/g
- Drug uptake [3]: 1.4 %ID
- Drug uptake [4]: 21.84 % ID/g
- Drug uptake [5]: 11.22 % ID/g
- Drug uptake [6]: 6.5 % ID/g
- Drug uptake [7]: 16.34 % ID/g
- Drug uptake [8]: 12.55 % ID/g
- Drug uptake [9]: 0.23 % ID/g
- Drug uptake [10]: 0.64 % ID/g
- Drug uptake [11]: 9.08 % ID/g
- Drug uptake [12]: 7.85 % ID/g
- Drug uptake [13]: 2.21 %ID
- Drug uptake [14]: 46.47 % ID/g
- Drug uptake [15]: 14.49 % ID/g
- Drug uptake [16]: 5.33 % ID/g
- Drug uptake [17]: 21.56 % ID/g
- Drug uptake [18]: 16.43 % ID/g
- Drug uptake [19]: 0.28 % ID/g
- Drug uptake [20]: 1.26 % ID/g
- Drug uptake [21]: 11.2 % ID/g
- Drug uptake [22]: 6.5 % ID/g
- Drug uptake [23]: 2.18 %ID
- Drug uptake [24]: 57.02 % ID/g
- Drug uptake [25]: 9.65 % ID/g
- Drug uptake [26]: 3.13 % ID/g
- Drug uptake [27]: 11.77 % ID/g
- Drug uptake [28]: 18.16 % ID/g
- Drug uptake [29]: 0.26 % ID/g
- Drug uptake [30]: 1.97 % ID/g
- Drug uptake [31]: 5.21 % ID/g
- Drug uptake [32]: 16.28 % ID/g
- Drug uptake [33]: 1.37 %ID
- Drug uptake [34]: 79.34 % ID/g
- Drug uptake [35]: 2.22 % ID/g
- Drug uptake [36]: 6.94 % ID/g
- Drug uptake [37]: 16.71 % ID/g
- Drug uptake [38]: 10.85 % ID/g
- Drug uptake [39]: 4.76 % ID/g
- Drug uptake [40]: 0.33 % ID/g
- logD [41]: 2.19
Compound: COc1ccc2nc3cc([125I])ccc3c(N(C)C)c2c1

- Ki [42]: 121 nM
Compound: COc1ccc2nc3cc(I)ccc3c(N(C)C)c2c1

The next lines start with the molecule.

Compound: COc1c2ccccc2nc2cc(I)ccc12
- Ki [42]: > 10000 nM

Compound: COc1ccc2nc3cc([125I])ccc3c(N)c2c1
- Drug uptake [1]: 0.49 % ID/g
- Drug uptake [2]: 0.76 % ID/g
- Drug uptake [3]: 1.74 %ID
- Drug uptake [4]: 1.4 % ID/g
- Drug uptake [5]: 3.28 % ID/g
- Drug uptake [6]: 11.2 % ID/g
- Drug uptake [7]: 3.58 % ID/g
- Drug uptake [8]: 2.84 % ID/g
- Drug uptake [9]: 0.19 % ID/g
- Drug uptake [10]: 0.49 % ID/g
- Drug uptake [11]: 2.26 % ID/g
- Drug uptake [12]: 4.98 % ID/g
- Drug uptake [13]: 6.66 %ID
- Drug uptake [14]: 5.04 % ID/g
- Drug uptake [15]: 10.6 % ID/g
- Drug uptake [16]: 17.49 % ID/g
- Drug uptake [17]: 12.64 % ID/g
- Drug uptake [18]: 8.4 % ID/g
- Drug uptake [19]: 1.27 % ID/g
- Drug uptake [20]: 1.46 % ID/g
- Drug uptake [21]: 4.57 % ID/g
- Drug uptake [22]: 11.52 % ID/g
- Drug uptake [23]: 6.58 %ID
- Drug uptake [24]: 14.29 % ID/g
- Drug uptake [25]: 14.65 % ID/g
- Drug uptake [26]: 14.19 % ID/g
- Drug uptake [27]: 14.79 % ID/g
- Drug uptake [28]: 22.51 % ID/g
- Drug uptake [29]: 3.16 % ID/g
- Drug uptake [30]: 2.09 % ID/g
- Drug uptake [31]: 4.34 % ID/g
- Drug uptake [32]: 4.46 % ID/g
- Drug uptake [33]: 0.99 %ID
- Drug uptake [34]: 9.91 % ID/g
- Drug uptake [35]: 1.86 % ID/g
- Drug uptake [36]: 4.7 % ID/g
- Drug uptake [37]: 9.81 % ID/g
- Drug uptake [38]: 6.24 % ID/g
- Drug uptake [39]: 1.15 % ID/g
- Drug uptake [40]: 1.35 % ID/g
- logD [41]: 2.13

Compound: COc1ccc2nc3cc(I)ccc3c(OC)c2c1
- Ki [42]: 28.9 nM

Reference: ChEMBL document CHEMBL2321753, “Synthesis and biological evaluation of radioiodinated quinacrine-based derivatives for SPECT imaging of Aβ plaques” (Eur J Med Chem, 2013)
